ChEMBL document CHEMBL4689842, “EUbOPEN Chemogenomics Library wave 1” (2021)

Test system: HEK-293T
Assay: Multiplex assay against HEK293T;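 as to Population Tubulin-Different-Phenotype (%): share of the cells with healthy nuclei that show this phenotype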
Format: toxicity, cell-based
Settings: human
Outline: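 At seeding, live cells were stained with Hoechst33342, BioTracker Green Microtubule Cytoskeleton Dye, MitoTracker Red and Annexin V Alexa Fluor 680. After compound addition they were imaged on a CQ1 microscope at 37°C and 5% CO2, and CellPathfinder machine-learning gating sorted them into Hoechst high-intensity objects or normal cells, with normal cells further split into healthy, pyknosed or fragmented nuclei and pyknosed cells into mitotic or apoptotic. Tubulin, mitochondrial-mass and membrane-permeability phenotypes are given as per cents of cells with healthy nuclei.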

[1] = 12 h, 1 µM, compound concentration 1 uM, replicate 1
[2] = 12 h, 1 µM, compound concentration 1 uM, replicate 2
[3] = 12 h, 10 µM, compound concentration 10 uM, replicate 1
[4] = 12 h, 10 µM, compound concentration 10 uM, replicate 2
[5] = 24 h, 1 µM, compound concentration 1 uM, replicate 1
[6] = 24 h, 1 µM, compound concentration 1 uM, replicate 2
[7] = 24 h, 10 µM, compound concentration 10 uM, replicate 1
[8] = 24 h, 10 µM, compound concentration 10 uM, replicate 2
[9] = 48 h, 1 µM, compound concentration 1 uM, replicate 1
[10] = 48 h, 1 µM, compound concentration 1 uM, replicate 2
[11] = 48 h, 10 µM, compound concentration 10 uM, replicate 1
[12] = 48 h, 10 µM, compound concentration 10 uM, replicate 2

How did the “Population Apoptotic (%)” value [1] turn out when CCOc1cc2ncc(C#N)c(Nc3ccc(OCc4ccccn4)c(Cl)c3)c2cc1NC(=O)/C=C/CN(C)C [NERATINIB] was run?
Its value is 50%.

What about the “Population Fragmented Nuclei (%)” value [1] of the same molecule?
Its value is 20%.

And the “Population Healthy Nuclei (%)” value [1]?
The value was 24%.

What about the “Population Hoechst High Intensity Objects (%)” value [1] of the same molecule?
Its value is 20%.

And the “Population Membrane Permeable-Phenotype (%)” value [1]?
Its value is 0%.

What about the “Population Mitochondria Different-Phenotype (%)” value [1] of the same molecule?
Its value is 85%.

What about the “Population Mitotic Cells (%)” value [1] of the same molecule?
Its value is 50%.

And the “Population Normal (%)” value [1]?
The value was 79%.

And the “Population Pyknosed Nuclei (%)” value [1]?
The value was 55%.

And the “Population Tubulin-Different-Phenotype (%)” value [1]?
The value was 55%.

What about the “Total Cell Count” value [1] of the same molecule?
The value was 254.

And the “Population Apoptotic (%)” value [2]?
Its value is 21%.

And the “Population Fragmented Nuclei (%)” value [2]?
Its value is 25%.

And the “Population Healthy Nuclei (%)” value [2]?
Its value is 46%.

And the “Population Hoechst High Intensity Objects (%)” value [2]?
The value was 19%.

And the “Population Membrane Permeable-Phenotype (%)” value [2]?
Its value is 3%.

What about the “Population Mitochondria Different-Phenotype (%)” value [2] of the same molecule?
The value was 15%.

And the “Population Mitotic Cells (%)” value [2]?
The value was 78%.

What about the “Population Normal (%)” value [2] of the same molecule?
Its value is 80%.

What about the “Population Pyknosed Nuclei (%)” value [2] of the same molecule?
Its value is 27%.

And the “Population Tubulin-Different-Phenotype (%)” value [2]?
Its value is 15%.

And the “Total Cell Count” value [2]?
The value was 471.

What about the “Population Apoptotic (%)” value [3] of the same molecule?
The value was 43%.

And the “Population Fragmented Nuclei (%)” value [3]?
The value was 25%.

And the “Population Healthy Nuclei (%)” value [3]?
Its value is 52%.

What about the “Population Hoechst High Intensity Objects (%)” value [3] of the same molecule?
Its value is 29%.

And the “Population Mitochondria Different-Phenotype (%)” value [3]?
Its value is 22%.

What about the “Population Mitotic Cells (%)” value [3] of the same molecule?
The value was 56%.

And the “Population Normal (%)” value [3]?
Its value is 70%.

And the “Population Pyknosed Nuclei (%)” value [3]?
Its value is 21%.

And the “Population Tubulin-Different-Phenotype (%)” value [3]?
The value was 23%.

And the “Total Cell Count” value [3]?
The value was 1420.

And the “Population Apoptotic (%)” value [4]?
The value was 33%.

And the “Population Fragmented Nuclei (%)” value [4]?
The value was 30%.

What about the “Population Healthy Nuclei (%)” value [4] of the same molecule?
The value was 50%.

And the “Population Hoechst High Intensity Objects (%)” value [4]?
The value was 27%.

And the “Population Membrane Permeable-Phenotype (%)” value [4]?
Its value is 3%.

What about the “Population Mitochondria Different-Phenotype (%)” value [4] of the same molecule?
The value was 11%.

What about the “Population Mitotic Cells (%)” value [4] of the same molecule?
Its value is 66%.

What about the “Population Normal (%)” value [4] of the same molecule?
The value was 72%.

What about the “Population Pyknosed Nuclei (%)” value [4] of the same molecule?
Its value is 18%.

What about the “Population Tubulin-Different-Phenotype (%)” value [4] of the same molecule?
The value was 15%.

And the “Total Cell Count” value [4]?
The value was 844.

What about the “Population Apoptotic (%)” value [5] of the same molecule?
The value was 55%.

And the “Population Fragmented Nuclei (%)” value [5]?
The value was 19%.

What about the “Population Healthy Nuclei (%)” value [5] of the same molecule?
The value was 20%.

And the “Population Hoechst High Intensity Objects (%)” value [5]?
The value was 20%.

What about the “Population Membrane Permeable-Phenotype (%)” value [5] of the same molecule?
The value was 2%.

And the “Population Mitochondria Different-Phenotype (%)” value [5]?
The value was 80%.

What about the “Population Mitotic Cells (%)” value [5] of the same molecule?
The value was 44%.

What about the “Population Normal (%)” value [5] of the same molecule?
The value was 79%.

And the “Population Pyknosed Nuclei (%)” value [5]?
The value was 59%.

What about the “Population Tubulin-Different-Phenotype (%)” value [5] of the same molecule?
Its value is 61%.

What about the “Total Cell Count” value [5] of the same molecule?
Its value is 262.

What about the “Population Apoptotic (%)” value [6] of the same molecule?
The value was 20%.

What about the “Population Fragmented Nuclei (%)” value [6] of the same molecule?
Its value is 26%.

And the “Population Healthy Nuclei (%)” value [6]?
Its value is 50%.

What about the “Population Hoechst High Intensity Objects (%)” value [6] of the same molecule?
Its value is 16%.

And the “Population Mitochondria Different-Phenotype (%)” value [6]?
The value was 24%.

And the “Population Mitotic Cells (%)” value [6]?
The value was 80%.

What about the “Population Normal (%)” value [6] of the same molecule?
Its value is 83%.

And the “Population Pyknosed Nuclei (%)” value [6]?
Its value is 22%.

And the “Population Tubulin-Different-Phenotype (%)” value [6]?
Its value is 24%.

And the “Total Cell Count” value [6]?
The value was 531.

And the “Population Apoptotic (%)” value [7]?
Its value is 50%.

And the “Population Fragmented Nuclei (%)” value [7]?
Its value is 25%.

What about the “Population Healthy Nuclei (%)” value [7] of the same molecule?
The value was 50%.

What about the “Population Hoechst High Intensity Objects (%)” value [7] of the same molecule?
Its value is 30%.

And the “Population Membrane Permeable-Phenotype (%)” value [7]?
Its value is 1%.

And the “Population Mitochondria Different-Phenotype (%)” value [7]?
Its value is 19%.

And the “Population Mitotic Cells (%)” value [7]?
The value was 49%.

What about the “Population Normal (%)” value [7] of the same molecule?
The value was 69%.

What about the “Population Pyknosed Nuclei (%)” value [7] of the same molecule?
Its value is 23%.

What about the “Population Tubulin-Different-Phenotype (%)” value [7] of the same molecule?
Its value is 19%.

And the “Total Cell Count” value [7]?
The value was 1427.

What about the “Population Apoptotic (%)” value [8] of the same molecule?
Its value is 42%.

What about the “Population Fragmented Nuclei (%)” value [8] of the same molecule?
The value was 31%.

And the “Population Healthy Nuclei (%)” value [8]?
The value was 49%.

And the “Population Hoechst High Intensity Objects (%)” value [8]?
The value was 25%.

What about the “Population Membrane Permeable-Phenotype (%)” value [8] of the same molecule?
Its value is 0%.

What about the “Population Mitochondria Different-Phenotype (%)” value [8] of the same molecule?
The value was 12%.

And the “Population Mitotic Cells (%)” value [8]?
The value was 57%.

And the “Population Normal (%)” value [8]?
Its value is 74%.

And the “Population Pyknosed Nuclei (%)” value [8]?
Its value is 18%.

And the “Population Tubulin-Different-Phenotype (%)” value [8]?
The value was 14%.

And the “Total Cell Count” value [8]?
The value was 857.

What about the “Population Apoptotic (%)” value [9] of the same molecule?
The value was 62%.

What about the “Population Fragmented Nuclei (%)” value [9] of the same molecule?
The value was 23%.

And the “Population Healthy Nuclei (%)” value [9]?
The value was 17%.

And the “Population Hoechst High Intensity Objects (%)” value [9]?
The value was 23%.

What about the “Population Membrane Permeable-Phenotype (%)” value [9] of the same molecule?
Its value is 2%.

And the “Population Mitochondria Different-Phenotype (%)” value [9]?
The value was 56%.

And the “Population Mitotic Cells (%)” value [9]?
The value was 37%.

What about the “Population Normal (%)” value [9] of the same molecule?
The value was 76%.

And the “Population Pyknosed Nuclei (%)” value [9]?
The value was 58%.

What about the “Population Tubulin-Different-Phenotype (%)” value [9] of the same molecule?
The value was 29%.

What about the “Total Cell Count” value [9] of the same molecule?
Its value is 277.

And the “Population Apoptotic (%)” value [10]?
The value was 17%.

What about the “Population Fragmented Nuclei (%)” value [10] of the same molecule?
Its value is 21%.

And the “Population Healthy Nuclei (%)” value [10]?
Its value is 62%.

What about the “Population Hoechst High Intensity Objects (%)” value [10] of the same molecule?
The value was 15%.

What about the “Population Mitochondria Different-Phenotype (%)” value [10] of the same molecule?
Its value is 14%.

And the “Population Mitotic Cells (%)” value [10]?
The value was 82%.

What about the “Population Normal (%)” value [10] of the same molecule?
The value was 84%.

What about the “Population Pyknosed Nuclei (%)” value [10] of the same molecule?
The value was 16%.

What about the “Population Tubulin-Different-Phenotype (%)” value [10] of the same molecule?
The value was 27%.

And the “Total Cell Count” value [10]?
The value was 609.

What about the “Population Apoptotic (%)” value [11] of the same molecule?
Its value is 52%.

And the “Population Fragmented Nuclei (%)” value [11]?
The value was 29%.

And the “Population Healthy Nuclei (%)” value [11]?
The value was 46%.

What about the “Population Hoechst High Intensity Objects (%)” value [11] of the same molecule?
The value was 32%.

What about the “Population Membrane Permeable-Phenotype (%)” value [11] of the same molecule?
The value was 0%.

What about the “Population Mitochondria Different-Phenotype (%)” value [11] of the same molecule?
The value was 15%.

And the “Population Mitotic Cells (%)” value [11]?
The value was 47%.

And the “Population Normal (%)” value [11]?
The value was 67%.

What about the “Population Pyknosed Nuclei (%)” value [11] of the same molecule?
Its value is 23%.

What about the “Population Tubulin-Different-Phenotype (%)” value [11] of the same molecule?
The value was 16%.

What about the “Total Cell Count” value [11] of the same molecule?
The value was 1487.

What about the “Population Apoptotic (%)” value [12] of the same molecule?
The value was 42%.

And the “Population Fragmented Nuclei (%)” value [12]?
The value was 32%.

What about the “Population Healthy Nuclei (%)” value [12] of the same molecule?
Its value is 51%.

What about the “Population Hoechst High Intensity Objects (%)” value [12] of the same molecule?
The value was 24%.

And the “Population Mitochondria Different-Phenotype (%)” value [12]?
Its value is 16%.

And the “Population Mitotic Cells (%)” value [12]?
The value was 58%.

What about the “Population Normal (%)” value [12] of the same molecule?
Its value is 75%.

What about the “Population Pyknosed Nuclei (%)” value [12] of the same molecule?
Its value is 16%.

And the “Population Tubulin-Different-Phenotype (%)” value [12]?
Its value is 21%.

What about the “Total Cell Count” value [12] of the same molecule?
Its value is 828.
